# Screening data from PubChem BioAssay.
# SENP8 block-1: SENP8 protease inhibition; AID 2540; actives 1.2% (n = 330,000); inhibition, % at 10 µM; purified SENP8, Z-RLRGG-aminoluciferin cleavage, luminescence; in the data active = inhibition above about 50%
# Apaf-1 inh: human Apaf-1 inhibition; actives 0.71% (n = 330,000); reconstituted apoptosome caspase-3 activity, DEVD-Rh110 fluorescence; O14727; inhibition, % at 20 µM; active = inhibition of at least 40% at 20 µM;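 also: plate controls were DMSO wells for no effect and DEVD-CHO caspase inhibitor wells for full effect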
# Target sequence (O14727 whole entry, looked up): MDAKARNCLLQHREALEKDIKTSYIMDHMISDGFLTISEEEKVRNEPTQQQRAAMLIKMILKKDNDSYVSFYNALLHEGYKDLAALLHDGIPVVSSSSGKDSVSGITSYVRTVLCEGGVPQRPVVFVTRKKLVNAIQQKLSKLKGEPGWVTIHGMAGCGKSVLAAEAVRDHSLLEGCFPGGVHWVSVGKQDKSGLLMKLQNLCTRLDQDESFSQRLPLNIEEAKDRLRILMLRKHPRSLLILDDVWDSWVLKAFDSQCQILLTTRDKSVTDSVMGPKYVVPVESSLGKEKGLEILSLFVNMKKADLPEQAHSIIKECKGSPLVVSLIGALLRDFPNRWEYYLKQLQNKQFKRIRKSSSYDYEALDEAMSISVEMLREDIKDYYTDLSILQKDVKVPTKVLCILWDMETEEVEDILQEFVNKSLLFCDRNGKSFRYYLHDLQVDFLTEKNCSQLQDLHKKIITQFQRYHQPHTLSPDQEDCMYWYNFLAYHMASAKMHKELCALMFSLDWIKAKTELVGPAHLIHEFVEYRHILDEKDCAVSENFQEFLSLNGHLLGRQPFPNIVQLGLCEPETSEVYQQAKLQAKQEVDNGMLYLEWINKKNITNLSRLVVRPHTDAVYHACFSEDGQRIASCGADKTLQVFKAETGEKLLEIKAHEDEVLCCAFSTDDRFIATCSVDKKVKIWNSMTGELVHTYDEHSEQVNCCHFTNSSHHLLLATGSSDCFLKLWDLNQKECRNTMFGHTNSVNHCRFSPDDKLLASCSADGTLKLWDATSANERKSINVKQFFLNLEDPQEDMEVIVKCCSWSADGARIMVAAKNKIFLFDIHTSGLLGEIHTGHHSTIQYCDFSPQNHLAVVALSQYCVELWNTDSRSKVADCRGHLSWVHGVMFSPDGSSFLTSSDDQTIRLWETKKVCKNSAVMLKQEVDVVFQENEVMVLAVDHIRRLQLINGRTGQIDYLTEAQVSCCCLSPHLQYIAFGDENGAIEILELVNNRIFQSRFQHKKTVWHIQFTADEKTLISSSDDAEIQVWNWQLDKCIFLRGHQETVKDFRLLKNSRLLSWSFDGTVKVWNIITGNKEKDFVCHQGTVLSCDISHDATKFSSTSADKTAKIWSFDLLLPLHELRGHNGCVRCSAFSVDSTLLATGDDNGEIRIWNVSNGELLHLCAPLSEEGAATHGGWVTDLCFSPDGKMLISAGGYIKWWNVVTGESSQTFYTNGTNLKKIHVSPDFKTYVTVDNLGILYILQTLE
#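 Assay system: Apoptosome proteins | Medium: pH 7.5 Hepes buffer with CHAPS, BSA, DTT | Also added: Cytochrome c and DEVD-Rh110 substrate | Times: 30 min plus 50 min, RT | Detection: Rhodamine 110 fluorescence at Ex 480/Em 540 nm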
# SENP1 inh: SENP1 (human) catalytic domain inhibition. Q9P0U3. actives 0.21% (n = 360,000). inhibition, % at 10 µM. recombinant SENP1 catalytic domain, CyPet-SUMO1-YPet FRET cleavage;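 active = inhibition at least 30% at 10 µM, raw YFP signal under a set limit, fluorescence ratio 0.5 to 1.5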;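 also: 0% = enzyme with DMSO and 100% = no enzyme wells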
#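 Material: hSENP1 catalytic domain, recombinant; medium: Tris pH 8 with BME, BSA, NP40 and catalase; compound: single concentration of 10 µM compound, 0.5% DMSO final; technique: FRET read of cyan and yellow fluorescence; timing: 50 min enzyme reaction, room temperature, light-protected; reagent: SFCypet-SUMO1-SFYpet substrate at 25 nM; control set: no-enzyme low, enzyme-DMSO high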
# SENP8 block-2: SENP8 (human) protease inhibition | recombinant SENP8, Nedd8 substrate fluorescence | Q96LD8 | inhibition, % at 20 µM | actives 0.64% (n = 360,000); in the data active = inhibition mostly above about 40%, no sharp cut-off; inactive = mostly below about 27%
# SENP7 block: blocks the human protease SENP7; inhibition, % at 5 µM; Q9BQF6; actives 1.5% (n = 330,000); recombinant SENP7, Z-RLRGG-aminoluciferin luminescence, 40 min;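 active = inhibition above about 50% at the single test dose, limit read from the data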;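 also: plate controls were DMSO with enzyme for no effect and no enzyme buffer wells for full effect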
# SENP6 block: SENP6 protease inhibition | Q9GZR1 | inhibition, % at 10 µM | AID 2599 | actives 1.8% (n = 330,000) | Recombinant SENP6 catalytic domain, aminoluciferin luminescence;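 active = inhibition above about 50% at the single tested dose, limit read from the data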;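 also: plate controls were DMSO wells with enzyme for no effect and DMSO wells lacking enzyme for full effect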
# Apaf-1 inh conf: confirmation of Apaf-1 inhibitors; shares compounds with Apaf-1 inh; reconstituted apoptosome, caspase-3 DEVD-Rh110 fluorescence; inhibition, % at 20 µM; actives 25% (n = 1,800); AID 504614;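 active = mean inhibition of at least 40% at 20 µM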;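 also: plate controls were DMSO wells for no effect and DEVD-CHO caspase inhibitor control wells for full effect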
# Rh110 interf inh: Rh110 signal interference in Apaf-1 inhibitor counter-screen; shares compounds with Apaf-1 inh; Rh110 fluorescence interference, quenched caspase reaction; activation (fluorescence interference), % at 20 µM; 1,800 tested, under 10 active;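 active = signal rise of 40% or more at 20 µM, treated as a fluorescence artifact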
# Apaf1 inh interf: counter-screen for Apaf-1 inhibitors: fluorescence interference, dose response | fluorescence interference counterscreen, Apaf-1 assay format | AID 588538 | 460 tested, under 10 active | shares compounds with Apaf-1 inh | IC50, µM; call rule not given here
# * = called active by the depositor; i = inactive; nt = not tested or not shown. Most compounds without a hit are left out; they make up all but 2.9% or so of the library.
SMILES,SENP8 block-1,Apaf-1 inh,SENP1 inh,SENP8 block-2,SENP7 block,SENP6 block,Apaf-1 inh conf,Rh110 interf inh,others
COc1ccc(-n2c(SCC(=O)N(C)C3CCS(=O)(=O)C3)nc3ccc(O)cc3c2=O)cc1OC (stereo unspecified),2.6,-10.7,0.0,-64.4,-5.3,4.7,nt,nt,
CC1(C)Cc2cccc(OCC(=O)N3CCN(c4cccc(C(F)(F)F)c4)CC3)c2O1,16.2,44.6*,1.3,14.5,-1.2,1.0,44.9*,9.4,Apaf1 inh interf=>100
O=C(CNCc1ccc(Cl)cc1)Nc1ccc(C(=O)N2CCCCCC2)cc1,-10.7,12.2,0.7,14.4,-6.0,0.2,nt,nt,
NC(=O)CSc1nc2sc(-c3ccccc3)cc2c(=O)n1N,-11.8,14.7,-2.4,-164.8,-9.3,-37.8,nt,nt,
Cc1c(CCOC(=O)c2ccc(Cl)cc2Cl)sc[n+]1CC(=O)c1ccc(Br)cc1,7.9,71.2*,0.8,9.6,33.3,6.3,29.4,9.4,
NC(=S)N=Nc1c(O)n(CCCl)c2ccccc12,-5.3,2.4,2.0,35.7,3.5,-10.5,nt,nt,
COC(=O)CCC(=O)OC1(C)C(=O)C=C2C=C(C3CC3)N(CCCCO)C=C2C1=O (stereo unspecified),0.5,63.7*,-29.7,31.9,8.8,30.1,57.9*,2.2,Apaf1 inh interf=>100
COc1ccccc1-c1oc2ccccc2c1C#CC1(N)CCCCC1,-3.4,68.1*,-8.5,-460.5,-10.7,-3.8,28.2,5.5,
CCN1CCN(Cc2ccc(NC(=O)c3cc(NC(=O)C4=NN(c5ccccc5)C(=O)C4)cc(OC)c3)cc2C(F)(F)F)CC1,-0.4,50.6*,-0.5,2.1,-3.7,-2.3,20.6,11.6,
COc1cc(Nc2ccn3nccc3n2)cc(OC)c1OC,nt,nt,-1.5,-30.2,nt,nt,nt,nt,
NC(=O)c1ccsc1NC(=O)C1CCCN1S(=O)(=O)c1ccc(Cl)cc1 (stereo unspecified),-1.2,6.8,-4.3,11.4,-3.1,-6.6,nt,nt,
CCOCC(=O)Nc1nc2ccc(S(C)(=O)=O)cc2s1,1.8,5.4,0.6,17.2,3.8,-2.4,nt,nt,
CCCc1nnc(NC(=O)C23CC4CC(CC(C4)C2)C3)s1,-6.1,17.7,2.1,4.4,-1.3,-6.6,nt,nt,
COc1ccc(CCN2C(=O)COc3ccccc3C2C(=O)NCc2ccccc2)cc1OC (stereo unspecified),nt,nt,3.7,8.6,nt,nt,nt,nt,
O=C1NC2=C(CCc3ccccc32)C(c2ccccc2)N1 (stereo unspecified),87.0*,91.5*,-10.7,-166.8,72.9*,95.1*,12.7,0.0,
CCC1C(=O)N=C(SCC(=O)Nc2nc3ccccc3s2)NC1=O (stereo unspecified),2.4,69.6*,-1.9,5.2,-0.7,15.4,2.0,8.8,
COc1cccc(-c2cn3nc4c(nc3n2)CCCC4)c1,33.3,53.4*,-25.2,i,24.7,36.4,38.8,2.6,
CCc1ccc2nc(NC(=O)CSCc3c(C)noc3C)sc2c1,-10.5,45.6*,0.7,31.1,-9.0,-27.7,28.6,5.3,
COc1cc(NC(=O)c2cc([N+](=O)[O-])ccc2NC(=O)CN2CCN(c3ccccn3)CC2)cc(OC)c1,-7.2,12.1,0.1,3.6,-7.4,1.7,nt,nt,
CN1CCc2cccc3c2[C@@H]1Cc1ccc(O)c(O)c1-3,14.2,49.9*,-0.5,-150.4,15.4,37.7,24.7,14.1,
C=CCN1C=C2C(=O)C(C)(OC(=O)CCC(=O)OC)C(=O)C=C2C=C1C1CC1 (stereo unspecified),9.3,43.0*,-74.2,-21.0,1.0,27.3,53.5*,1.6,Apaf1 inh interf=>100
CCOc1ccc2nc(N(CCN(C)C)C(=O)c3ccc4c(c3)CCCC4)sc2c1,8.2,54.7*,0.9,13.6,-2.6,-2.6,13.8,-0.9,
Cc1ccc(NC(=O)c2cnn(-c3ccccc3)c2C)c(C)c1,0.1,0.8,1.0,13.7,-5.3,-5.7,nt,nt,
CSc1ccc(CN(C)C(=O)c2cccc(S(=O)(=O)N3CCN(Cc4ccccc4)CC3)c2)cc1,12.7,19.4,0.0,9.5,1.8,-2.7,nt,nt,
COc1cc(NC(=O)c2cccc(C)c2)ccc1NC(=O)c1cc2ccccc2o1,3.5,-3.1,-33.8,-54.1,5.1,-1.4,nt,nt,
SMILES,SENP8 block-1,Apaf-1 inh,SENP1 inh,SENP8 block-2,SENP7 block,SENP6 block,Apaf-1 inh conf,Rh110 interf inh,others
CCCCCCOC(=O)C(C#N)c1nc2ccccc2nc1N1CCN(CC)CC1 (stereo unspecified),-3.3,41.7*,-38.3,-70.6,-4.1,-2.6,28.1,9.5,
COC(=O)N(C)C[C@H]1OCc2cnnn2CCCC(=O)N([C@H](C)CO)C[C@H]1C,nt,nt,0.9,2.7,nt,nt,nt,nt,
Cc1ccc2nc(/C(C#N)=C\c3ccc(N4CCOCC4)o3)[nH]c2c1,6.1,44.1*,-18.3,-193.7,3.7,22.5,17.5,-28.1,
CCN(CC)C(=O)c1cccc(-c2csc(C(O)(c3ccccc3)C(F)(F)F)n2)c1 (stereo unspecified),nt,nt,2.4,11.7,nt,nt,nt,nt,
Cc1ccc(NC(=O)CN2C(=O)S/C(=C/c3ccc(-c4cc(C(=O)O)ccc4C)o3)C2=O)cc1C,-3.2,41.6*,-34.2,-229.2,-7.1,-6.3,38.4,9.7,
CCOC(=O)c1nn(-c2ccccc2)c(=O)c2c(N)scc12,-0.2,55.5*,11.4,54.6*,-3.9,1.8,21.6,1.9,
O=C(Cc1ccc(NC(=O)C2CCN(C(=O)C3CC3)CC2)cc1)Nc1ccc(C(=O)N2CCOCC2)cc1,nt,nt,0.7,9.8,nt,nt,nt,nt,
CC[C@@H](C)[C@@H]1CN([C@@H](CN2CCC[C@H]2CN2C(N)=NC[C@H]2C(C)C)C(C)C)C(=N)N1CCCC1CCCC1,-9.5,40.5*,2.4,21.1,-10.9,-37.4,0.4,-9.3,
CCCCCCOc1ccc(/C(C)=N/NC2=NCCN2)cc1[N+](=O)[O-],-10.2,53.8*,0.9,32.1,2.3,-21.6,44.5*,11.0,Apaf1 inh interf=>100
CCOc1ccc(NC2=C(Cl)C(=O)N(C3CCCCC3)C2=O)cc1,1.7,-16.0,6.4,15.7,5.1,6.3,nt,nt,
COc1ccc(C(CCN2CCCC(C)C2)c2c(OC)cc(OC)c3c(-c4ccccc4)cc(=O)oc23)cc1 (stereo unspecified),-7.7,54.4*,0.4,-151.3,1.7,-8.2,25.6,0.9,
CN(C)S(=O)(=O)c1ccc(NC(=O)CN2CCCC2c2ccc3c(c2)OCCCO3)cc1 (stereo unspecified),-9.4,45.8*,3.0,-4.8,-7.6,-16.6,31.6,3.9,
